# Measured values reported in ChEMBL document CHEMBL1136012, “Synthesis and structure-activity relationships of novel 7-substituted 1,4-dihydro-4-oxo-1-(2-thiazolyl)-1,8-naphthyridine-3-carboxylic acids as antitumor agents. Part 1” (J Med Chem, 2002).
# How the values were obtained:
# P388 [1] = test: In vitro antitumor activity of compound against P388 leukemia cells at a dose of […] mg/kg; type: functional, Mus musculus; design: concentration or dose not given beside the values
# [2] = Cytotoxic activity of compound against AZ-521 stomach human tumor cell line; type: functional
# Summary of the method: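 AZ-521 cells were grown in EMEM with 10% FBS, 2 mM glutamine and NEAA. They were plated at (1–2) × 10^4 cells/mL and preincubated for 24 h, then treated with a range of concentrations for 72 h at 37 °C, 5% CO2. After a 4 h MTT step, the formazan was dissolved in DMSO and read at 570 nm (reference 690 nm).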
# P388 [3] = test: […] antitumor activity of compound against P388 leukemia cells at a dose of 3.13 mg/kg; type: functional, Mus musculus
# Summary of the method: (§1)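 In vivo study: BDF1 mice received 10^6 P388 leukemia cells ip as diluted ascites fluid. Test compounds were suspended in 0.4% CMC and given ip on days 1 and 5 after implantation, with seven mice per group. The endpoint is T/C% = median survival time of the treated group / median survival time of controls × 100.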
# G-361 = test: Cytotoxic activity of compound against G-361 melanoma human tumor cell line; type: functional, cell-based
# Summary of the method: (§2)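 Culture was in McCoy's 5A with 10% FBS. Cells were seeded at (1–2) × 10^4 cells/mL, preincubated for 24 h, then incubated with various concentrations for 72 h at 37 °C under 5% CO2. MTT was added for 4 h and the formazan dissolved in DMSO, with A570 read against 690 nm.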
# P388 [4] = test: Cytotoxic activity of compound against Murine P388 Leukemia; type: functional, cell-based, Mus musculus
# Summary of the method: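 Murine P388 cells were cultured in EMEM with 10% FBS, 2 mM glutamine, 50 units/mL penicillin and 50 μg/mL streptomycin. They were seeded at (1–2) × 10^4 cells/mL without preincubation and exposed to varying concentrations for 72 h at 37 °C, 5% CO2. MTT was then added for 4 h, formazan dissolved in DMSO and read at 570/690 nm.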
# SK-OV-3 = test: Cytotoxic activity of compound against SK-OV-3 ovary human tumor cell line; type: functional, cell-based; conditions: SK-OV-3, Female gonad
# Summary of the method: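 SK-OV-3 cells were maintained in McCoy's 5A with 15% FBS. After seeding at (1–2) × 10^4 cells/mL and 24 h preincubation, wells received graded concentrations for 72 h at 37 °C, 5% CO2. A 4 h MTT incubation followed, with DMSO solubilization and absorbance at 570/690 nm.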
# A-427 = test: Cytotoxic activity of compound against A-427 lung human tumor cell line; type: functional, cell-based
# Summary of the method: (§3)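 Cells were kept in EMEM with 10% FBS, 2 mM glutamine, NEAA and 1 mM sodium pyruvate. They were seeded at (1–2) × 10^4 cells/mL and preincubated for 24 h. They were then exposed to graded concentrations for 72 h at 37 °C in 5% CO2. MTT was added for a further 4 h and the formazan dissolved in DMSO, with absorbance at 570/690 nm.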
# P388 [5] = test: […] antitumor activity of compound against P388 leukemia cells at a dose of 50 mg/kg; type: functional, Mus musculus; summary of the method: as §1
# [6] = Cytotoxic activity of compound against SCaBER bladder squamous human tumor cell line; type: functional, cell-based; summary of the method: as §3
# HT-29 = test: Cytotoxic activity of compound against HT-29 colon human tumor cell line; type: functional, cell-based; summary of the method: as §2
# P388 [7] = test: […] antitumor activity f compound against P388 leukemia cells at a dose of […] mg/kg; type: functional, Mus musculus
# DNA topoisomerase II = DNA topoisomerase II (Homo sapiens, UniProt P11388+Q02880); test: Inhibitory activity in a DNA cleavage assay using HeLa DNA topoisomerase II yielding its effective concentration; type: protein assay
# [8] = Mus musculus, P388, read-out: IC50
molecule,measurement,setting,value
COc1cc([C@@H]2c3cc4c(cc3[C@@H](O[C@@H]3O[C@@H]5CO[C@@H](C)O[C@H]5[C@H](O)[C@H]3O)[C@H]3COC(=O)[C@H]23)OCO4)cc(OC)c1O [ETOPOSIDE],T/C,P388 [1],250%
same,IC50,[2],0.08 µg/mL
same,T/C,P388 [3],175%
same,IC50,G-361,0.28 µg/mL
same,IC50,P388 [4]; [8],0.0085 µg/mL
same,IC50,SK-OV-3,0.95 µg/mL
same,IC50,A-427,0.095 µg/mL
same,T/C,P388 [5],>375%
same,IC50,[6],0.31 µg/mL
CO[C@H]1CN(c2nc3c(cc2F)c(=O)c(C(=O)O)cn3-c2nccs2)C[C@@H]1N.Cl (stereo in doubt; 43j),T/C,P388 [1],238%
same,IC50,[2],0.58 µg/mL
same,T/C,P388 [3],138%
same,IC50,G-361,0.4 µg/mL
same,IC50,HT-29,2.1 µg/mL
same,IC50,P388 [4]; [8],0.038 µg/mL
same,IC50,SK-OV-3,1.1 µg/mL
same,IC50,A-427,0.42 µg/mL
same,T/C,P388 [5],>375%
same,IC50,[6],0.78 µg/mL
Cl.O=C(O)c1cn(-c2nccs2)c2nc(N3CC[C@H](O)C3)c(F)cc2c1=O,IC50,P388 [4]; [8],0.02 µg/mL
Cl.NCCNc1nc2c(cc1F)c(=O)c(C(=O)O)cn2-c1nccs1,IC50,P388 [4]; [8],> 10 µg/mL
CO[C@@H]1CN(c2nc3c(cc2F)c(=O)c(C(=O)O)cn3-c2nccs2)C[C@@H]1N.Cl,IC50,P388 [4]; [8],0.084 µg/mL
Cl.NC1CCN(c2nc3c(cc2F)c(=O)c(C(=O)O)cn3-c2nccs2)CC1,IC50,P388 [4]; [8],1.63 µg/mL
C[C@H]1CN(c2nc3c(cc2F)c(=O)c(C(=O)O)cn3-c2nccs2)C[C@@H]1N.Cl,T/C,P388 [1],175%
same,T/C,P388 [3],138%
same,IC50,P388 [4]; [8],0.011 µg/mL
same,T/C,P388 [5],238%
Cl.NCC1=CCN(c2nc3c(cc2F)c(=O)c(C(=O)O)cn3-c2nccs2)C1,IC50,P388 [4]; [8],0.084 µg/mL
Cl.Cn1nccc1-n1cc(C(=O)O)c(=O)c2cc(F)c(N3CCC(N)C3)nc21 (stereo not drawn),IC50,P388 [4]; [8],> 10 µg/mL
Cl.O=C(O)c1cn(-c2nccs2)c2nc(N3CCC(O)C3)c(F)cc2c1=O (stereo not drawn),T/C,P388 [3],138%
same,IC50,P388 [4]; [8],0.036 µg/mL
same,T/C,P388 [5],225%
same,T/C,P388 [7],175%
Cl.NCC1CN(c2nc3c(cc2F)c(=O)c(C(=O)O)cn3-c2nccs2)C[C@H]1Cl (stereo partly drawn),IC50,P388 [4]; [8],0.156 µg/mL
Cl.NC1CCN(c2nc3c(cc2F)c(=O)c(C(=O)O)nn3-c2nccs2)C1 (stereo not drawn),IC50,P388 [4]; [8],> 10 µg/mL
CISPLATIN,IC50,P388 [4]; p388,0.011 µg/mL
Cl.N[C@@H]1CCN(c2nc3c(cc2F)c(=O)c(C(=O)O)cn3-c2nccs2)C1,IC50,P388 [4]; [8],0.016 µg/mL
Cc1csc(-n2cc(C(=O)O)c(=O)c3cc(F)c(N4CCC(N)C4)nc32)n1.Cl (stereo not drawn),IC50,P388 [4]; [8],0.051 µg/mL
Cl.NC1CCN(c2nc3c(cc2F)c(=O)c(C(=O)O)cn3-c2ccno2)C1 (stereo not drawn),IC50,P388 [4]; [8],9.4 µg/mL
Cl.NC1CCN(c2nc3c(cc2F)c(=O)c(C(=O)O)cn3-c2nncs2)C1 (stereo not drawn),IC50,P388 [4]; [8],5.5 µg/mL
CC(C)(C)c1csc(-n2cc(C(=O)O)c(=O)c3cc(F)c(N4CCC(N)C4)nc32)n1.Cl (stereo not drawn),IC50,P388 [4]; [8],0.88 µg/mL
Cc1cnc(-n2cc(C(=O)O)c(=O)c3cc(F)c(N4CCC(N)C4)nc32)s1.Cl (stereo not drawn),IC50,P388 [4]; [8],0.26 µg/mL
Cl.NC1CCN(c2nc3c(cc2F)c(=O)c(C(=O)O)cn3-c2ccc(F)cc2)C1 (stereo not drawn),IC50,P388 [4]; [8],2.1 µg/mL
Cl.N[C@H]1CN(c2nc3c(cc2F)c(=O)c(C(=O)O)cn3-c2nccs2)C[C@@H]1O,IC50,P388 [4]; [8],2.09 µg/mL
Cl.NCCSc1nc2c(cc1F)c(=O)c(C(=O)O)cn2-c1nccs1,IC50,P388 [4]; [8],> 10 µg/mL
Cl.O=C(O)c1cn(-c2nccs2)c2nc(O)c(F)cc2c1=O,IC50,P388 [4]; [8],> 10 µg/mL
Cl.NCC1CCN(c2nc3c(cc2F)c(=O)c(C(=O)O)cn3-c2nccs2)C1 (stereo not drawn),IC50,P388 [4]; [8],0.101 µg/mL
CN1CC=C2CN(c3nc4c(cc3F)c(=O)c(C(=O)O)cn4-c3nccs3)CC21.Cl (stereo not drawn),IC50,P388 [4]; [8],0.038 µg/mL
Cl.NC1CCN(c2cc3c(cc2F)c(=O)c(C(=O)O)cn3-c2nccs2)C1 (stereo not drawn),IC50,P388 [4]; [8],> 10 µg/mL
Cl.NC1CCN(c2nc3c(cc2F)c(=O)c(C(=O)O)cn3-c2ccccc2)C1 (stereo not drawn),IC50,P388 [4]; [8],2.4 µg/mL
Cl.NC1CCN(c2nc3c(cc2F)c(=O)c(C(=O)O)cn3-c2nccs2)C1 (stereo not drawn),T/C,P388 [1],213%
same,IC50,[2],0.35 µg/mL
same,T/C,P388 [3],150%
same,IC50,G-361,0.39 µg/mL
same,IC50,HT-29,1.2 µg/mL
same,IC50,DNA topoisomerase II,> 200 µg/mL
same,IC50,P388 [4]; [8],0.021 µg/mL
same,IC50,SK-OV-3,0.93 µg/mL
same,IC50,A-427,0.22 µg/mL
same,T/C,P388 [5],>375%
same,IC50,[6],0.34 µg/mL
Cl.NC1CCN(c2nc3c(cc2F)c(=O)c(C(=O)O)cn3-c2ncc(Br)s2)C1 (stereo not drawn),IC50,P388 [4]; [8],0.085 µg/mL
Cl.N[C@H]1CCN(c2nc3c(cc2F)c(=O)c(C(=O)O)cn3-c2nccs2)C1,IC50,P388 [4]; [8],0.028 µg/mL
